Measurements from article PMC5050072 (Clinical cancer research : an official journal of the …, 2016).

Key:
[1] = tested on: NICD-expressing vascular structures; experiment: NICD/CD31 immunohistochemistry of tumor blood vessels; assay type: in vivo, human
GSC-like CD133+ cells = experiment: Organotypic tumor explants: FACS analysis of CD133+ cells; assay type: cell-based, human; conditions: RO4929097 alone; n=5
[2] = Plasma pharmacokinetics of RO4929097; assay type: in vivo, human; conditions: 10, 15, 20 mg, with temozolomide 75mg/m2
Procedure, shortened: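 Daily test compound at 10, 15 or 20 mg, combined with temozolomide 75 mg/m² and 150 mg/m². Plasma levels measured by HPLC-MS/MS. […] Reported as mean ±SD.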

[3] = tested on: Notch intracellular domain (NICD); experiment: NICD immunohistochemistry of tumor cells in matched glioblastoma tissue; assay type: in vivo, human; conditions: after presurgical 7-day treatment; before 21.9 ± 5.4 %; n=6
Procedure, shortened: (§1)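 Tumor sections taken before and after 7 days of daily test compound were immunostained; the last dose was given 2–3 h before resection. NICD used an anti-NICD antibody. At least 1,000 cells counted per marker, with morphometry by image analysis. Ki-67 values were also grouped by patient survival (n=7). Mean±SEM; unpaired Student's t-tests.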

Notch pathway components = assay type: in vivo, human; conditions: enhancing tissue compared to areas of intact BBB, after 7 days
Procedure, shortened: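 After 7 days of daily test compound (last dose 2–3 h pre-resection), tumor was sampled separately from contrast-enhancing and non-enhancing regions, defined by intraoperative MRI. Notch pathway transcripts were quantified by real-time PCR, normalized to 18S (n=6). Mean±SEM; unpaired Student's t-tests.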

[4] = assay type: in vivo, human
glioblastoma explants [5] = experiment: Organotypic tumor explants: Ki-67 immunofluorescent staining; assay type: cell-based, human; conditions: RO4929097 1 µM, 10 days in vitro; n=4
Procedure, shortened: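 Fresh tumor tissue from patients resected on study was grown as 3-D organotypic explants. Established explants were treated with the test compound alone. Proliferation was read by Ki-67 immunofluorescent staining and counting of Ki-67+ nuclei before and after treatment (n=4). Mean±SEM; unpaired Student's t-test.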

glioblastoma explants [6] = experiment: Organotypic tumor explants: CellTiter Glo Luminescent Assay; assay type: cell-based, human; conditions: triple combination RT+temozolomide+RO4929097; n=5
[7] = tested on: Notch gene targets, angiogenesis and mesenchymal genes; experiment: RNA-Ampliseq gene expression profiling of matched and recurrent tumors; assay type: in vivo, human
Procedure, shortened: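 RNA sequencing on FFPE tumor tissue. Samples were matched archival pre-treatment tissue and tissue resected after the initial 7 days of daily test compound. A further set was recurrent tumors resected at repeat surgery from patients kept on the test compound (with temozolomide) until the day of surgery (n=7).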

[8] = tested on: tumor cells proliferation (Ki-67); experiment: Ki-67 immunohistochemistry of matched pre- and post-treatment tumor tissue; assay type: in vivo, human
Procedure, shortened: as §1

Hes1 = conditions: cited from earlier work
[9] = tested on: tumor blood perfusion and vascular permeability; experiment: DCE-perfusion MRI before and after 7 days of RO4929097; assay type: in vivo, human; conditions: after 7 days of RO4929097
Procedure, shortened: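 Dynamic contrast-enhanced perfusion MRI in glioma patients before and after 7 days of daily test compound given before resection. Read-outs were relative fractional plasma volume (Vp) for blood perfusion and volume transfer coefficient between plasma and extravascular extracellular space (K^trans) for vascular permeability. Values given as mean±SEM; significance by unpaired Student's t-test.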

[10] = Phase I 3+3 dose escalation of RO4929097 with RT and temozolomide: toxicity; assay type: in vivo, human
[11] = after RO4929097, survival cut-off 14 months
[12] = second surgery after prolonged course (mean 181 days)

Q: Which results are given for `CC(C)(C(=O)NCC(F)(F)C(F)(F)F)C(=O)N[C@@H]1C(=O)Nc2ccccc2-c2ccccc21` [RO4929097]?
A: microvascular density ([1]; Pre vs Post vs PostPP): no significant change; NICD expression on vascular structures, better survival group [1, 11]: 22.5 ± 5.0%; NICD expression on vascular structures, poor survival group [1, 11]: 43.8 ± 9.0%; NICD-expressing vascular structures (Post) ([1]; at 7 days of RO4929097, Pre 67.6 ± 5.2 %, percent of total blood vessels): 30.0 ± 9.0%; NICD-expressing vascular structures (PostPP) ([1]; at recurrence after prolonged treatment, Pre 67.6 ± 5.2 %): 24.2 ± 5.2%; proportion of CD133+ cells in explants (GSC-like CD133+ cells): significant decrease; mean Cmax and AUC24 for the initial dose [2]: increased as the dose was escalated; NICD-positive tumor cells after treatment [3]: 5.1 ± 1.3%; Hes1 mRNA levels (Notch pathway components): remained unchanged; mRNA of Notch receptors (Notch 2, 3 and 4) (Notch pathway components): significant upregulation; mRNA of downstream effector Hes5 (Notch pathway components): suppression; mRNA of DLL1, DLL3 and Jag2 ligands (Notch pathway components; n=6): significant downregulation; tumor drug level, enhancing tissue ([4]; after 7 days of RO4929097, at surgery, disrupted BBB, mean ± SEM): 0.73 ± 0.13 µM; tumor drug level, non-enhancing tissue ([4]; after 7 days of RO4929097, at surgery, intact BBB, mean ± SEM): 0.33 ± 0.04 µM; drug level in non-enhancing tumor tissue, specimen M09 ([4]; repeat surgery, prolonged RO4929097 use, single specimen): ~ 1.3 µM; tumor drug concentration, enhancing areas [4, 12]: 0.77 ± 0.19 µM; tumor drug concentration, non-enhancing areas [4, 12]: 0.71 ± 0.24 µM; average tissue drug level, favorable survival group ([4]; tumor tissue, survival cut-off 14 months): 0.15 ± 0.03 µM; average tissue drug level, poor survival group ([4]; tumor tissue, survival cut-off 14 months, p=0.36 vs favorable): 0.19 ± 0.05 µM; proliferation (Ki-67 quantification) in explants (glioblastoma explants [5]): significant decrease in proliferation; decrease in tumor cell viability compared to control untreated explants (glioblastoma explants [6]): ~60%; mesenchymal-associated genes C/EBPB and STAT3 ([7]; after presurgical 7-day RO4929097 treatment phase): downregulated; expression of primary Notch gene targets Hes5, Hey1 and Hey2 ([7]; mostly recurrence group with prolonged therapy, not statistically significant): trend towards downregulation; angiogenesis markers PECAM (CD31), angiopoetins and VEGFA ([7]; recurrent tumors under prolonged RO4929097 therapy): upregulation; Ki-67, poor survival group ([8]; after 7 days of RO4929097, baseline 15.0 ± 2.3 %): 20.4 ± 2.2%; Ki-67, favorable survival subgroup ([8]; after 7 days of RO4929097, baseline 37.3 ± 10.7 %): 8.5 ± 3.2%; Ki-67 proliferation marker after treatment ([8]; after 7 days of RO treatment, before 27.7 ± 7.3 %, n=7): 13.6 ± 3.1%; concentration from which target genes (e.g. Hes1) are reduced dose-dependently (Hes1): ≥ 0.1 µM; mean K^trans after treatment ([9]; baseline 0.05± 0.01): 0.03 ± 0.01 min⁻¹; mean Vp ratio after drug exposure ([9]; baseline 9.34± 2.4, p<0.05, 8 patients): 3.92± 0.9; QTc prolongation [10]: no significant QTc prolongation; treatment-related deaths [10]: no treatment-related deaths; recommended phase 2 dose (RP2D) ([10]; daily): 20 mg
